This passage reports Ki and Ratio Ki results from ChEMBL document CHEMBL1932931, “Analogues of doxanthrine reveal differences between the dopamine D1 receptor binding properties of chromanoisoquinolines and hexahydrobenzo[a]phenanthridines” (Eur J Med Chem, 2012).

What is called Ki is the dissociation constant of the complex between target and ligand, obtained from inhibition or displacement. Higher therefore signals lower affinity.

A short description of test [1]: Displacement of [3H]SCH-23390 from dopamine D1-like receptor in porcine striatal homogenates after 30 mins by scintillation counting. It counts as tissue-based, Sus scrofa. In outline:
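Fresh porcine striatum was homogenized in 20 mM Hepes/0.32 M sucrose (pH 7.4), and the P2 membrane pellet was washed in 50 mM Tris (pH 7.4) and stored at -80 °C. Incubation was 30 min at 37 °C, then filtration and scintillation counting. Values are means ± SEM of 4-11 independent experiments.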
For orientation: Loss of bound radioactivity is the signal in a displacement assay; it reports binding, not function.

Test [2] is described as follows: Displacement of [3H]spiperone from dopamine D2-like receptor in porcine striatal homogenates after 30 mins by scintillation counting. It counts as tissue-based, Sus scrofa.
The species named for a further test is Sus scrofa. The experiment in a line: Selectivity ratio of Ki for dopamine D2-like receptor in porcine striatal homogenates to Ki for dopamine D1-like receptor in porcine striatal homogenates. It counts as tissue-based.
The nature of test [3]: Selectivity ratio of Ki for dopamine D1 receptor to Ki for dopamine D2 receptor.
The next test concerns the target D(2) dopamine receptor (Homo sapiens, UniProt P14416). The experiment in a line: Binding affinity to dopamine D2 receptor.

Chain of D(2) dopamine receptor (P14416 whole entry): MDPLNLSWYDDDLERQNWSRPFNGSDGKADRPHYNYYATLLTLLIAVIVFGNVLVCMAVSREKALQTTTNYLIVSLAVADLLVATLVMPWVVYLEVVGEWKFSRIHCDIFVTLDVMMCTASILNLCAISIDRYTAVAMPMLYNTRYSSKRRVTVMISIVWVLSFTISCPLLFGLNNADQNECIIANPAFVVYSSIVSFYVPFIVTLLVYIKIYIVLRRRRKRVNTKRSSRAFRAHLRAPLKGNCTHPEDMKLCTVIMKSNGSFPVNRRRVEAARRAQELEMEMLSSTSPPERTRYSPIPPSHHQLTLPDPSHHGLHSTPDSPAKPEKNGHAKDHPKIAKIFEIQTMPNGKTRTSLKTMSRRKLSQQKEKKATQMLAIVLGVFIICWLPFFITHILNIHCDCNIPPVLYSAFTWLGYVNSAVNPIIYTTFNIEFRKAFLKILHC

Regarding `Oc1cc2c(cc1O)[C@H]1c3ccccc3CN[C@@H]1CS2` (racemic), the Ki is 200 nM in test [1] and 2500 nM in test [2]. The Ratio Ki in the test filed under Sus scrofa worked out at 15.
For the compound `Cc1ccc2c(c1)[C@@H]1c3cc(O)c(O)cc3CC[C@H]1NC2`, in test [3], the Ratio Ki came to 34.7.
For the compound `Cc1ccc2c(c1)[C@@H]1c3cc(O)c(O)cc3OC[C@H]1NC2` (racemic), the values for the Ki in test [1] and in test [2] were 150 nM and 6800 nM, respectively. The Ratio Ki in the test listed under Sus scrofa amounted to 55.
In the same order, the values of `Oc1cc2c(cc1O)[C@H]1c3cc(C(F)(F)F)ccc3CN[C@@H]1CO2` (racemic) are 570 nM, 6900 nM and 14.
The compound `CN1CCc2cc(Cl)c(O)cc2[C@@H](c2ccccc2)C1` showed a Ki in test [1] of 0.46 nM.
With `Oc1cc2c(cc1O)[C@H]1c3cc(F)ccc3CN[C@@H]1CO2` (racemic), the inhibitory constant (Ki) came out at 110 nM in test [1] and 740 nM in test [2]. For the same compound, in the test filed under Sus scrofa, the Ratio Ki stood at 8.5.
With `CCc1ccc2c(c1)[C@@H]1c3cc(O)c(O)cc3CC[C@H]1NC2`, the Ratio Ki in test [3] was found to be 14.5. At D(2) dopamine receptor, this compound yielded a Ki of 420 nM.
`CCc1ccc2c(c1)[C@@H]1c3cc(O)c(O)cc3OC[C@H]1NC2` (racemic): the Ki came to 180 nM in test [1] and 6400 nM in test [2]. For the same compound, the Ratio Ki in the test filed under Sus scrofa was found to be 49.
